IC50 and inhibition data for seven molecules are collected here from ChEMBL document CHEMBL4257497, “Design, synthesis and biological evaluation of novel 1,3-diarylpyrazoles as cyclooxygenase inhibitors, antiplatelet and anticancer agents” (Medchemcomm, 2018).

One series deals with MCF7. Description: Cytotoxicity against human MCF7 cells after 72 hrs by SRB assay. It is filed as functional, cell-based. An outline of the steps: (§1)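 Cells cultured in DMEM with 10% FBS, 1% non-essential amino acids, penicillin/streptomycin, 37 °C, 5% CO2. 2000–3000 cells per well seeded, grown 24 h, then exposed 72 h to compound (DMSO) at 40, 20, 10, 5, 2.5 μM. TCA fixation, 0.4% SRB stain, unbound dye washed off with 1% acetic acid, bound dye dissolved in 10 mM Tris base, absorbance 515 nm. IC50 against DMSO controls, triplicate.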
Background: Sulforhodamine B stains cellular protein and so reports cell mass.

The subject of series [1] is Platelet. Description: Antiplatelet activity in human platelet rich plasma assessed as inhibition of collagen-induced platelet aggregation at 100 uM preincubated for 5 mins followed by arachidonic acid addition measured for 3 mins by aggregometric analysis relative to control. It is filed as functional. An outline of the steps:
(§2)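 Citrated venous blood (3.2% citrate, 1:9) from healthy donors free of antiplatelet drugs for 10 days; PRP from 800 rpm 10 min spin, PPP from 1500 rpm 10 min; count set to 3.8 × 10^5 platelets […]. PRP stirred at 1100 rpm, 37 °C; compound in DMSO (1% carrier) 5 min before agonist (AA final 700 μM; collagen 5 μg ml−1). Turbidimetric read, triplicate; % inhibition versus DMSO-treated maximum aggregation.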

Series [2] has as its system Platelet. Description: Antiplatelet activity in human platelet rich plasma assessed as inhibition of arachidonic acid-induced platelet aggregation at 100 uM preincubated for 5 mins followed by arachidonic acid addition measured for 3 mins by aggregometric analysis relative to control. It is filed as functional. The gist of the method:
as §2

The next series deals with HCT-116. As to the kind of experiment: Cytotoxicity against human HCT116 cells after 72 hrs by SRB assay. It is filed as functional, cell-based. The gist of the method: as §1
Series [3] relates to Platelet. As to the kind of experiment: Antiplatelet activity in human platelet rich plasma assessed as inhibition of arachidonic acid-induced platelet aggregation preincubated for 5 mins followed by arachidonic acid addition measured for 3 mins by aggregometric analysis. It is filed as functional, cell-based.
Series [4] has as its target T1, COX1 (Prostaglandin G/H synthase 1) (Ovis aries, UniProt P05979).
T1 sequence (P05979 whole entry): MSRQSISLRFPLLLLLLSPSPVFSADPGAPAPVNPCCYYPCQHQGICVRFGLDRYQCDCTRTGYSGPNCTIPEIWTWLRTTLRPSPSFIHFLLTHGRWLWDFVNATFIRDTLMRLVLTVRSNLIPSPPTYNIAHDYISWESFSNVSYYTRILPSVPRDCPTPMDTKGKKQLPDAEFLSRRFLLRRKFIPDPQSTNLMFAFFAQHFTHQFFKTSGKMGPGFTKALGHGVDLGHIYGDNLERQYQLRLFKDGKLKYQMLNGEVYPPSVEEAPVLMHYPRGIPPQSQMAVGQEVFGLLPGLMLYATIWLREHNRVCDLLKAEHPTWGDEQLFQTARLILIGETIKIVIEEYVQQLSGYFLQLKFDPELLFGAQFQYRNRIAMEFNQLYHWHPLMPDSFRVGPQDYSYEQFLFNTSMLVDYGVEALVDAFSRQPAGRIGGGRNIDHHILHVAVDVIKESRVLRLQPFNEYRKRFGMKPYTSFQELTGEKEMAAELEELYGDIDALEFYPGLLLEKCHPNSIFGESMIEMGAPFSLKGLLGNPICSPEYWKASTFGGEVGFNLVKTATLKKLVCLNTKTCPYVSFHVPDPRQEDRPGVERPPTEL
As to the kind of experiment: Inhibition of sheep COX1 at 10 uM assessed as reduction in PGE2 formation using arachidonic acid as substrate by enzyme immunoassay relative to control. Conditions: probe arachidonic acid; call rule not given here. An outline of the steps: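 Recombinant ovine COX-1, test agent at 10 μM, arachidonic acid as substrate. PGE2 formed is measured by competitive EIA (PGE2–acetylcholinesterase tracer, monoclonal anti-PGE2, Ellman's reagent, absorbance 412 nm) and quantified from an 8-point PGE2 standard curve. Result given as % inhibition of enzyme activity.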

Another series has as its system Huh-7. As to the kind of experiment: Cytotoxicity against human HuH7 cells after 72 hrs by SRB assay. It is filed as functional, cell-based. An outline of the steps:
as §1

[5] abbreviates: Homo sapiens, MCF7, 72 h, read-out: IC50.
Setting [6] is: Homo sapiens, HCT-116, 72 h, read-out: IC50.
[7] abbreviates: Homo sapiens, Huh-7, 72 h, read-out: IC50.

The IC50 is the concentration at which inhibition is half-maximal. In general, inhibition refers to the percentage by which the read-out fell short of the control. As to `CS(=O)(=O)c1ccc(-n2cc(/C=C/C(=O)NCCc3ccccn3)c(-c3cccnc3)n2)cc1`, the 50% inhibitory concentration (IC50) in the series with MCF7 (setting [5]) was 14.3 µM; with HCT-116 (hct-116), “Not Active”; with Platelet [3], 10.1 µM; in the series with Huh-7 (huh-7) it was “Not Active”. For the same molecule, the inhibition at 100 µM in the series with Platelet [1] came out at 78.7%; with Platelet [2] it was 90.7%. For the same molecule, the inhibition at 10 µM in series [4] came out at 54.6%.

For the molecule `CS(=O)(=O)c1ccc(-n2cc(/C=C/C(=O)NCCc3ccncc3)c(-c3cccnc3)n2)cc1`, the concentration for half-maximal inhibition (IC50) result with MCF7 (mcf7) is “Not Active”; in the series on HCT-116 (setting [6]), 19.8 µM; with Platelet [3] it was 21.4 µM; in the series on Huh-7 (setting [7]) it was 38.7 µM. The results for the inhibition at 100 µM with Platelet [1] and in the series on Platelet [2] were 71.8% and 100%, respectively. Also, the inhibition at 10 µM in series [4] was 7.95%.

In the case of `O=C(/C=C/c1cn(-c2ccccc2)nc1-c1ccncc1)NCCCn1ccnc1`, the IC50 entry in the series on MCF7 (mcf7) was “Not Active”; with HCT-116 (setting [6]) it was 18.5 µM; in the series with Platelet [3] it was 33.6 µM; in the series on Huh-7 (setting [7]), 6.8 µM. Further, the inhibition at 100 µM in the series on Platelet [1] was determined as 88.9%; in the series on Platelet [2], 90.6%. For the same molecule, the inhibition at 10 µM in series [4] came to 12.6%.

`O=C(/C=C/c1cn(-c2ccccc2)nc1-c1ccncc1)NCCc1cccnc1`: the half-inhibitory concentration (IC50) is 16.1 µM with MCF7 (setting [5]), 14.6 µM in the series on HCT-116 (setting [6]), 29.1 µM in the series with Platelet [3] and “Not Active” in the series on Huh-7 (huh-7). Also, the inhibition at 100 µM in the series on Platelet [1] came out at 86.9%; in the series with Platelet [2], 93.7%. Besides, the inhibition at 10 µM in series [4] came to 9.37%.

With `O=C(/C=C/c1cn(-c2ccccc2)nc1-c1ccncc1)NCCc1ccccn1`, the IC50 in the series on MCF7 (setting [5]) was 12.2 µM; in the series with HCT-116 (hct-116) it was “Not Active”; with Platelet [3], 32.8 µM; in the series with Huh-7 (setting [7]), 27.3 µM. Further, the inhibition at 100 µM in the series with Platelet [1] amounted to 41.9%; with Platelet [2], 100%. For the same molecule, the inhibition at 10 µM in series [4] was 13.1%.

In the case of `O=C(/C=C/c1cn(-c2ccccc2)nc1-c1ccncc1)NCc1ccccn1`, the half-maximal inhibitory concentration (IC50) result was “Not Active” in the series with MCF7 (mcf7), 20.4 µM with HCT-116 (setting [6]), 78.3 µM in the series with Platelet [3] and 14.7 µM in the series with Huh-7 (setting [7]). Further, the inhibition at 100 µM with Platelet [1] worked out at 41.6%; in the series with Platelet [2], 100%. The inhibition at 10 µM in series [4] is 5.96%.

Turning to `CS(=O)(=O)c1ccc(-n2cc(/C=C/C(=O)NCc3cccnc3)c(-c3cccnc3)n2)cc1`, the 50% inhibitory concentration (IC50) entry with MCF7 (mcf7) is “Not Active”; in the series on HCT-116 (hct-116) it was “Not Active”; with Platelet [3] it was 49.8 µM; in the series with Huh-7 (huh-7), “Not Active”. Besides, the inhibition at 100 µM worked out at 64.1% with Platelet [1] and 90% with Platelet [2]. For the same molecule, in series [4], the inhibition at 10 µM was determined as 13.1%.
